This passage reports Ki, Activity and Ratio Ki results from ChEMBL document CHEMBL2440006, “Mastering tricyclic ring systems for desirable functional cannabinoid activity” (Eur J Med Chem, 2013).

Sequence of Cannabinoid receptor 1 (P20272 whole entry): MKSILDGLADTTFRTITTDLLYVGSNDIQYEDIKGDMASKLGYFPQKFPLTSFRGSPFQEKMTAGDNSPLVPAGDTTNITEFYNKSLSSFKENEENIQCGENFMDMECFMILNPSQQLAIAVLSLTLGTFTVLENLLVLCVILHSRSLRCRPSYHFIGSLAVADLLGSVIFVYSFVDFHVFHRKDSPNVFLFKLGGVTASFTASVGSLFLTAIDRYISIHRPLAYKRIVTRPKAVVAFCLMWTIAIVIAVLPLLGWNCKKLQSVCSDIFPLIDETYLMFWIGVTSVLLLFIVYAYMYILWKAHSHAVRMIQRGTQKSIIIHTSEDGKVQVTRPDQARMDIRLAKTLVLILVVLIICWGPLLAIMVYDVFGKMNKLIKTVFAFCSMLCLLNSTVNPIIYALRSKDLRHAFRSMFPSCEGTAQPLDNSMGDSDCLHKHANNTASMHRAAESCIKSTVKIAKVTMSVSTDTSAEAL
T1 sequence (P34972 whole entry): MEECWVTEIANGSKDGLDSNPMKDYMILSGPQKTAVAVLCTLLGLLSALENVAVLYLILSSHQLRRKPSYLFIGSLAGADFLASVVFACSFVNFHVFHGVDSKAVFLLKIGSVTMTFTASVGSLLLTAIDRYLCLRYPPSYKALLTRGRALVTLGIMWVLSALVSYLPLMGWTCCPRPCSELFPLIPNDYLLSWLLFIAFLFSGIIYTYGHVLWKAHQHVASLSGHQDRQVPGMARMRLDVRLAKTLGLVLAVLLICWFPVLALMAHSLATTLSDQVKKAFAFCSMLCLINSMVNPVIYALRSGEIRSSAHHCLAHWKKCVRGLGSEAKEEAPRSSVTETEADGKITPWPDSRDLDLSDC

The first assay concerns the target T1, Cannabinoid receptor 2 (Homo sapiens, UniProt P34972). The assay can be described thus: Displacement of [3H]-CP55940 from human CB2 receptor expressed in HEK293 cells after 1.5 hrs by microbeta liquid scintillation counting analysis. The note with it: read-out: Ki. The class given is cell-based. Summed up:
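Membranes from rat brain homogenate (CB1) or HEK293 cells expressing human CB2. GF/B filtration, then scintillation counting. IC50 by three-parameter logistic fit, Ki by Cheng-Prusoff. Three experiments in triplicate.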
Background: In a radioligand displacement assay an active substance lowers the binding of a labelled ligand.
With `O=C(c1ccc2c(c1)c1ccccc1n2Cc1cccnc1)N1CCCCC1`, the Ki (as a rule, the dissociation constant of the complex between target and ligand, obtained from inhibition or displacement) worked out at 0.6 µM.

With `CCOC(=O)CCn1c2ccccc2c2cc(C(=O)N3CCCCC3)ccc21`, the inhibition constant (Ki) turned out to be 1.31 µM.

For `CCOC(=O)CCn1c2ccccc2c2cc(C(=O)N3CCN(C)CC3)ccc21`, the Ki was determined as 3.38 µM.

As to `CCCCCn1c2ccccc2c2cc(C(=O)N3CCS(=O)(=O)CC3)ccc21`, the inhibition constant (Ki) stood at 0.225 µM.

Regarding `O=C(OCCCn1c2ccccc2c2cc(C(=O)N3CCCCC3)ccc21)N1CCS(=O)(=O)CC1`, the inhibition constant (Ki) was determined as 0.073 µM.

In the case of `CCCCCn1c2ccccc2c2cc(CN3CCN(C)CC3)ccc21`, the Ki is 0.74 µM.

In the case of `CCCCCCn1c2ccccc2c2cc(C(=O)N3CCCCC3)ccc21`, the Ki was 0.096 µM.

In the case of `CCCCCn1c2ccccc2c2cc(C(=O)OCc3ccncc3)ccc21`, the inhibition constant (Ki) is 1.39 µM.

With `CCCCCn1c2ccccc2c2cc(C(=O)NC34CC5CC(CC(C5)C3)C4)ccc21`, the inhibitory constant (Ki) was found to be 0.288 µM.

Turning to `O=C(c1ccc2c(c1)c1ccccc1n2CCCN1CCCCC1)N1CCCCC1`, the Ki was 2.17 µM.

As for `CCCCCn1c2ccccc2c2cc(C(=O)N3CCN(C)CC3)ccc21`, the Ki was determined as 0.0354 µM.

`CCCn1c2ccccc2c2cc(C(=O)N3CCCCC3)ccc21`: the Ki worked out at 0.521 µM.

`O=C(c1ccc2c(c1)c1ccccc1n2CCCCl)N1CCCCC1`: the inhibition constant Ki is 0.088 µM.

With `CCCCCn1c2ccccc2c2cc(C(=O)N3CCCCC3)ncc21`, the Ki stood at 0.0353 µM.

Turning to `CCCCCn1c2ccccc2c2cc(C(=O)NN3CCCCC3)ccc21`, the Ki was found to be 1.61 µM.

Consider `COCCCn1c2ccccc2c2cc(C(=O)N3CCCCC3)ccc21`, for which the Ki is 0.083 µM.

As for `COC(=O)CCCn1c2ccccc2c2cc(C(=O)N3CCCCC3)ccc21`, the Ki was 0.208 µM.

On to `O=C(c1ccc2c(c1)c1ccccc1n2CCCl)N1CCCCC1`, for which the Ki is 0.519 µM.

For `CC(C)(C)OC(=O)NCCCn1c2ccccc2c2cc(C(=O)N3CCCCC3)ccc21`, the inhibition constant (Ki) is 2.69 µM.

Take `CCCCCn1c2ccccc2c2cc(C(=O)OCc3ccccn3)ccc21`: the inhibition constant (Ki) was determined as 1.93 µM.

As to `CCCCCn1c2ccccc2c2cc(CN3CCCCC3)ccc21`, the inhibition constant Ki amounted to 0.37 µM.

For the molecule `CCCCn1c2ccccc2c2cc(C(=O)N3CCCCC3)ccc21`, the inhibitory constant (Ki) is 0.264 µM.

Another assay concerns the target T1, Cannabinoid receptor 2. The assay can be described thus: Induction of human CB2 receptor internalization expressed in HEK293 cells at 10 uM relative to CP55940. The class given is cell-based.
Conditions: not given; call rule not given here
Summed up: (§1)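 Cells stably expressing human CB1 or human CB2 receptors, exposed to test compound alone. […] Mean of two determinations.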
On to `CCCCCn1c2ccccc2c2cc(C(=O)N3CCS(=O)(=O)CC3)ccc21`, for which the Activity is 91.5%.

Take `O=C(OCCCn1c2ccccc2c2cc(C(=O)N3CCCCC3)ccc21)N1CCS(=O)(=O)CC1`: the Activity is 27.9%.

For the molecule `CCCCCCn1c2ccccc2c2cc(C(=O)N3CCCCC3)ccc21`, the Activity was 77%.

For the molecule `CCCCCn1c2ccccc2c2cc(C(=O)N3CCN(C)CC3)ccc21`, the Activity amounted to 43.9%.

With `O=C(c1ccc2c(c1)c1ccccc1n2CCCCl)N1CCCCC1`, the Activity is 111%.

On to `CCCCCn1c2ccccc2c2cc(C(=O)N3CCCCC3)ncc21`, for which the Activity amounted to 101%.

In the case of `COCCCn1c2ccccc2c2cc(C(=O)N3CCCCC3)ccc21`, the Activity turned out to be 68.1%.

Consider `COC(=O)CCCn1c2ccccc2c2cc(C(=O)N3CCCCC3)ccc21`, for which the Activity worked out at 37.3%.

Regarding `CCCCCn1c2ccccc2c2cc(CN3CCCCC3)ccc21`, the Activity was 79.6%.

As for `CCCCn1c2ccccc2c2cc(C(=O)N3CCCCC3)ccc21`, the Activity was 67.9%.

System in the next assay: not listed separately
Nature of the assay: Selectivity ratio of Ki for rat CB1 receptor to Ki for human CB2 receptor.
Conditions: not given
As to `CCCCCn1c2ccccc2c2cc(C(=O)N3CCNCC3)ccc21`, the Ratio Ki was 0.1.

Consider `O=C(c1ccc2c(c1)c1ccccc1n2Cc1cccnc1)N1CCCCC1`, for which the Ratio Ki was 1.71.

In the case of `CCOC(=O)CCn1c2ccccc2c2cc(C(=O)N3CCCCC3)ccc21`, the Ratio Ki was 3.79.

Consider `CCCCCn1c2ccccc2c2cc(C(=O)N3CCS(=O)(=O)CC3)ccc21`, for which the Ratio Ki came to 1.96.

`O=C(OCCCn1c2ccccc2c2cc(C(=O)N3CCCCC3)ccc21)N1CCS(=O)(=O)CC1`: the Ratio Ki was 30.9.

For the molecule `CCCCCn1c2ccccc2c2cc(CN3CCN(C)CC3)ccc21`, the Ratio Ki turned out to be 0.33.

Turning to `CCCCCCn1c2ccccc2c2cc(C(=O)N3CCCCC3)ccc21`, the Ratio Ki turned out to be 2.51.

On to `CCCCCn1c2ccccc2c2cc(C(=O)OCc3ccncc3)ccc21`, for which the Ratio Ki stood at 0.08.

As to `CCCCCn1c2ccccc2c2cc(C(=O)NC34CC5CC(CC(C5)C3)C4)ccc21`, the Ratio Ki came out at 5.03.

Regarding `CCCCCn1c2ccccc2c2cc(C(=O)N3CCN(C)CC3)ccc21`, the Ratio Ki is 3.47.

Take `CCCn1c2ccccc2c2cc(C(=O)N3CCCCC3)ccc21`: the Ratio Ki stood at 1.15.

For `O=C(c1ccc2c(c1)c1ccccc1n2CCCCl)N1CCCCC1`, the Ratio Ki is 1.4.

As to `CCCCCn1c2ccccc2c2cc(C(=O)N3CCCCC3)ncc21`, the Ratio Ki was found to be 3.86.

On to `COCCCn1c2ccccc2c2cc(C(=O)N3CCCCC3)ccc21`, for which the Ratio Ki was 8.88.

For `COC(=O)CCCn1c2ccccc2c2cc(C(=O)N3CCCCC3)ccc21`, the Ratio Ki came to 8.88.

As for `O=C(c1ccc2c(c1)c1ccccc1n2CCCl)N1CCCCC1`, the Ratio Ki is 4.55.

Consider `CCCCCn1c2ccccc2c2cc(C(=O)OCc3ccccn3)ccc21`, for which the Ratio Ki amounted to 0.35.

In the case of `CCCCCn1c2ccccc2c2cc(CN3CCCCC3)ccc21`, the Ratio Ki came to 0.33.

On to `CCCCn1c2ccccc2c2cc(C(=O)N3CCCCC3)ccc21`, for which the Ratio Ki came to 0.24.

A further assay deals with Cannabinoid receptor 1 (Homo sapiens) (UniProt P21554). The assay can be described thus: Induction of human CB1 receptor internalization expressed in HEK293 cells at 10 uM relative to CP55940. The class given is cell-based.
Sequence of Cannabinoid receptor 1 (Homo sapiens) (P21554 whole entry): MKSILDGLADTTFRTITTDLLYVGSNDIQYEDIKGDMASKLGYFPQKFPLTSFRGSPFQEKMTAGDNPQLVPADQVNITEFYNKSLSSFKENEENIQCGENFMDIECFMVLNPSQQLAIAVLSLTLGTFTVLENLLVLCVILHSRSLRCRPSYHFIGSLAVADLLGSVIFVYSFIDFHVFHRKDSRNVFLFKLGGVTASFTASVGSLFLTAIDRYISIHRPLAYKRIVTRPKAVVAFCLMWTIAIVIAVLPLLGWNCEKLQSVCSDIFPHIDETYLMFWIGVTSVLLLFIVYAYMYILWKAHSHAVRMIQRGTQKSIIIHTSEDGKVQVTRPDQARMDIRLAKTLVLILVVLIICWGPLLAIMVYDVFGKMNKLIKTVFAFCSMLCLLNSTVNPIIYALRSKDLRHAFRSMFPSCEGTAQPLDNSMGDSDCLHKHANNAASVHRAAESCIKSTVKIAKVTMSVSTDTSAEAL
Conditions: not given
The method, boiled down: as §1
For `CCCCCn1c2ccccc2c2cc(C(=O)N3CCS(=O)(=O)CC3)ccc21`, the Activity is 23.9%.

Turning to `O=C(OCCCn1c2ccccc2c2cc(C(=O)N3CCCCC3)ccc21)N1CCS(=O)(=O)CC1`, the Activity is 65.6%.

Regarding `CCCCCCn1c2ccccc2c2cc(C(=O)N3CCCCC3)ccc21`, the Activity is 122%.

For the molecule `CCCCCn1c2ccccc2c2cc(C(=O)N3CCN(C)CC3)ccc21`, the Activity came to 84.7%.

On to `O=C(c1ccc2c(c1)c1ccccc1n2CCCCl)N1CCCCC1`, for which the Activity came to 106%.

On to `CCCCCn1c2ccccc2c2cc(C(=O)N3CCCCC3)ncc21`, for which the Activity worked out at 128%.

In the case of `COCCCn1c2ccccc2c2cc(C(=O)N3CCCCC3)ccc21`, the Activity was 63.2%.

In the case of `COC(=O)CCCn1c2ccccc2c2cc(C(=O)N3CCCCC3)ccc21`, the Activity was 9.4%.

Take `CCCCCn1c2ccccc2c2cc(CN3CCCCC3)ccc21`: the Activity is -11.1%.

As for `CCCCn1c2ccccc2c2cc(C(=O)N3CCCCC3)ccc21`, the Activity was found to be 84.8%.

Another assay addresses Cannabinoid receptor 1 (Rattus norvegicus, UniProt P20272). The assay can be described thus: Displacement of [3H]-CP55940 from CB1 receptor in rat brain homogenate after 1.5 hrs by microbeta liquid scintillation counting analysis. The format is tissue-based.
Conditions: not given
The method, boiled down:
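Membranes from rat brain homogenate (CB1) or HEK293 cells expressing human CB2. […] GF/B filtration, then scintillation counting. […] IC50 by three-parameter logistic fit, Ki by Cheng-Prusoff. Three experiments in triplicate.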
On to `CCCCCn1c2ccccc2c2cc(C(=O)NCCc3ccc(Cl)cc3)ccc21`, for which the inhibitory constant (Ki) entry is on record as “Not Active”.

For the molecule `CCOC(=O)CCn1c2ccccc2c2cc(C(=O)N3CCN(C)CC3)ccc21`, the Ki entry is “Not Active”.

Consider `O=C(c1ccc2c(c1)c1ccccc1n2CCCN1CCCCC1)N1CCCCC1`, for which the Ki entry is on record as “Not Active”.

Turning to `CCCCCn1c2ccccc2c2cc(C(=O)NN3CCCCC3)ccc21`, the inhibition constant (Ki) result is listed as “Not Active”.

In the case of `CC(C)(C)OC(=O)NCCCn1c2ccccc2c2cc(C(=O)N3CCCCC3)ccc21`, the inhibition constant Ki entry is on record as “Not Active”.

Still in this assay, the particulars now being: read-out: Ki.
For `O=C(c1ccc2c(c1)c1ccccc1n2Cc1cccnc1)N1CCCCC1`, the inhibition constant Ki was determined as 1.02 µM.

For the molecule `CCOC(=O)CCn1c2ccccc2c2cc(C(=O)N3CCCCC3)ccc21`, the Ki is 4.98 µM.

Regarding `CCCCCn1c2ccccc2c2cc(C(=O)N3CCS(=O)(=O)CC3)ccc21`, the Ki is 0.44 µM.

With `O=C(OCCCn1c2ccccc2c2cc(C(=O)N3CCCCC3)ccc21)N1CCS(=O)(=O)CC1`, the Ki turned out to be 2.26 µM.

For the molecule `CCCCCn1c2ccccc2c2cc(CN3CCN(C)CC3)ccc21`, the inhibitory constant (Ki) stood at 0.244 µM.

As for `CCCCCCn1c2ccccc2c2cc(C(=O)N3CCCCC3)ccc21`, the Ki stood at 0.241 µM.

As for `CCCCCn1c2ccccc2c2cc(C(=O)OCc3ccncc3)ccc21`, the inhibition constant (Ki) worked out at 0.108 µM.

Consider `CCCCCn1c2ccccc2c2cc(C(=O)NC34CC5CC(CC(C5)C3)C4)ccc21`, for which the inhibition constant (Ki) turned out to be 1.45 µM.

Take `CCCCCn1c2ccccc2c2cc(C(=O)N3CCN(C)CC3)ccc21`: the Ki was determined as 0.123 µM.

For the molecule `CCCn1c2ccccc2c2cc(C(=O)N3CCCCC3)ccc21`, the Ki stood at 0.6 µM.

With `O=C(c1ccc2c(c1)c1ccccc1n2CCCCl)N1CCCCC1`, the inhibition constant Ki is 0.123 µM.

`CCCCCn1c2ccccc2c2cc(C(=O)N3CCCCC3)ncc21`: the inhibitory constant (Ki) worked out at 0.136 µM.

Consider `COCCCn1c2ccccc2c2cc(C(=O)N3CCCCC3)ccc21`, for which the Ki was found to be 1.44 µM.

On to `COC(=O)CCCn1c2ccccc2c2cc(C(=O)N3CCCCC3)ccc21`, for which the Ki came to 1.85 µM.

For the molecule `O=C(c1ccc2c(c1)c1ccccc1n2CCCl)N1CCCCC1`, the Ki turned out to be 2.36 µM.

With `CCCCCn1c2ccccc2c2cc(C(=O)OCc3ccccn3)ccc21`, the inhibitory constant (Ki) is 0.679 µM.

Turning to `CCCCCn1c2ccccc2c2cc(CN3CCCCC3)ccc21`, the inhibition constant (Ki) was 0.122 µM.

With `CCCCn1c2ccccc2c2cc(C(=O)N3CCCCC3)ccc21`, the Ki came to 0.063 µM.
